# Only some compounds are listed: those with a hit (about 2.6% of all), similar ones and a draw of the others.
# PRMT1 FP inh – PRMT1 (human) inhibition, primary screen. recombinant PRMT1, activity-based probe fluorescence polarization. 1.3% of 370,000 active. inhibition, % at 2.79 µM. Q99873. AID 652257;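 active = inhibition above about 21% made by adding two undisclosed values, limit read from the data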
# PAD4 FP inh – inhibitors of human PAD4; inhibition, % at 6.36 µM; 0.41% of 330,000 active; Q9UM07; recombinant PAD4, RCA probe fluorescence polarization;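 active = percent inhibition above a cutoff equal to the mean of all tested compounds plus 3 SD, cut at about 15% in these data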;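 also: 0% = PAD4 with RCA probe and DMSO and 100% = probe without PAD4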
# GSTO1 counter – counter-screen for RBBP9 inhibitors: inhibitors of human GSTO1 | P78417 | recombinant GSTO1, activity-based probe fluorescence polarization | inhibition, % at 5.96 µM | 1.1% of 300,000 active;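 active = inhibition above the campaign mean inhibition plus 3 SD, cut at about 35% in these data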;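 also: 0% = GSTO1-1 with DMSO and 100% = wells lacking GSTO1-1 enzyme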
# Apaf-1 inh – inhibitors of human Apaf-1 apoptosome | 0.71% of 330,000 active | AID 489030 | inhibition, % at 20 µM | reconstituted apoptosome caspase-3 activity, DEVD-Rh110 fluorescence; active = inhibition of at least 40% at 20 µM;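 also: plate controls were DMSO wells for no effect and DEVD-CHO caspase inhibitor wells for full effect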
# Target sequence (O14727 whole entry, looked up): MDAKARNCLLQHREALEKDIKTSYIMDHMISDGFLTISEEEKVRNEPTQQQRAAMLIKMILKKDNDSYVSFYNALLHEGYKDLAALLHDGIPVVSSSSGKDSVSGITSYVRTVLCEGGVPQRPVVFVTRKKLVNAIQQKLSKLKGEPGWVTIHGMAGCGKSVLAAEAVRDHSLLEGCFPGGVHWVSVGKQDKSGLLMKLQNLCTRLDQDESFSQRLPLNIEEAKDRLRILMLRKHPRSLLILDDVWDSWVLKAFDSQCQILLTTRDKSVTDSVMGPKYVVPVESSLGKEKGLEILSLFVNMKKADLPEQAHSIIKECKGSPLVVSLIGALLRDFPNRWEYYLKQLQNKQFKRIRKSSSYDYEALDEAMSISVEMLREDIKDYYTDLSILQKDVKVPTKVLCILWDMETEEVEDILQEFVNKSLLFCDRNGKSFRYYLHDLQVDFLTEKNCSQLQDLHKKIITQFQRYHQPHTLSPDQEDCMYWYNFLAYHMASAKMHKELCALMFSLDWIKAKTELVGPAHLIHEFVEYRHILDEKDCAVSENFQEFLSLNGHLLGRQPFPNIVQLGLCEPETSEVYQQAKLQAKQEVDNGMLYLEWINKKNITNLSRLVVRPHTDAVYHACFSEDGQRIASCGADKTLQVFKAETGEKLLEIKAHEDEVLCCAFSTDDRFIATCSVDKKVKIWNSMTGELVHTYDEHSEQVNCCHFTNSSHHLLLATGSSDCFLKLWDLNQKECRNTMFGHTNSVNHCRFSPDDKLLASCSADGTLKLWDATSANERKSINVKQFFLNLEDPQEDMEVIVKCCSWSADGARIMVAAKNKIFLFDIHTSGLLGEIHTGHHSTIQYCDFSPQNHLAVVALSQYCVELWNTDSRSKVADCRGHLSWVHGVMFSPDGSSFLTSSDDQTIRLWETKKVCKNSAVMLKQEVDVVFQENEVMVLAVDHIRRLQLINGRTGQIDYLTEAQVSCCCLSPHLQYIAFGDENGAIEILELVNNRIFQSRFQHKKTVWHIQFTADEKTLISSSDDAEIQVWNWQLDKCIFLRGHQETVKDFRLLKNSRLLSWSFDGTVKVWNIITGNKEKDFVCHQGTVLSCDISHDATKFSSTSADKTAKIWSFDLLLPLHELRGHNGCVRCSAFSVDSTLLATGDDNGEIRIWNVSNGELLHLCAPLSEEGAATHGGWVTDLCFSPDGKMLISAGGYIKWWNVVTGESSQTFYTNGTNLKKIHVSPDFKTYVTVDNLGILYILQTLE
#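 Assay system: Apoptosome proteins | Medium: pH 7.5 Hepes buffer with CHAPS, BSA, DTT | Also added: Cytochrome c and DEVD-Rh110 substrate | Times: 30 min plus 50 min, RT | Detection: Rhodamine 110 fluorescence at Ex 480/Em 540 nm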
# TDP2 inh – TDP2 (human) inhibition, absorbance primary screen. recombinant TDP2, T5PNP hydrolysis, p-nitrophenol absorbance 415 nm. AID 720702. 0.34% of 370,000 active. inhibition, % at 12.8 µM;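 active = inhibition above the mean of all tested compounds plus 3 SD, set per campaign, cut at about 25% in these data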;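 also: 0% = DMSO with enzyme and 100% = buffer with substrate but no TDP2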
#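 Incubation: 2 h at 37 °C; Test system: recombinant human TDP2; Quantity: enzyme 120 nM; Read-out basis: percent inhibition; Medium: 50 mM Tris-HCl pH 7.5 with Mg2+, KCl, DTT, BSA; Repeats: single replicate; Compound: 12.8 µM single point, 1% DMSO; Signal: epi absorbance; Reagent: 5 mM T5PNP chromogenic substrate; Benchmarks: no-enzyme high, DMSO-plus-enzyme low.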
# Numbers without * were called inactive; · = not tested or not shown.
SMILES,PRMT1 FP inh,PAD4 FP inh,GSTO1 counter,Apaf-1 inh,TDP2 inh
CCNc1ccc(Br)cc(C(=O)/C=C/c2ccc3c(c2)OCO3)c1=O,38.0*,6.5,53.2*,33.0,1.2
COCCNC(=S)N(C)[C@H]1C[C@H]2c3[nH]c4c(-c5cccc(C)c5)cccc4c3CCN2C[C@H]1[C@H](C)O,5.8,·,·,·,-11.4
CCN(CC)C(=S)SCC(=O)c1ccccc1,-0.6,-0.9,-5.2,13.0,1.8
Cc1ccc(N=Cc2cc3c(cc2[N+](=O)[O-])OCO3)cc1[N+](=O)[O-],25.1*,-12.0,36.4*,39.5,4.3
CC1(C)CC(=O)C2=C(C1)OC(N)=C(C#N)C2c1ccccc1[N+](=O)[O-] (stereo unspecified),23.3*,-5.6,1.4,6.4,11.7
c1ccc(C2Nc3cccc4cccc(c34)N2)cc1,7.7,3.9,36.3*,20.4,-2.8
CCCCOCCCNC(=O)C[C@@H]1C(=O)N(Cc2ccc(OC)cc2)C2=CCN(C(=O)OC(C)(C)C)C[C@]21C(=O)OCC,-4.5,·,·,·,4.8
CCc1ccc(CCNC(=O)OC2CCC23CCC(c2ccccc2)CC3)cc1 (stereo unspecified),1.5,·,·,·,9.7
C/C(N)=N\S(=O)(=O)c1ccc(Cl)cc1,2.6,-2.2,35.6*,-20.3,-0.7
CCN1CCc2c(sc(NC(=O)Cc3ccccc3)c2C(N)=O)C1,3.1,-0.6,0.2,9.9,10.2
COc1ccc(OC)c(Nc2cc(C)nc3ccc(C)cc23)c1,-2.5,-4.1,-4.3,-13.9,8.6
Oc1ccc(/C=N/Nc2nc(N3CCCC3)nc(N3CCCC3)n2)cc1O,3.8,1.5,56.1*,6.1,2.4
COc1ccc(/C=C2\CC3(OC(=O)C4CCCCC4)CCCN2C3)cc1 (stereo unspecified),-2.2,·,·,·,-5.9
COc1ccc(-c2sc3ccc(OC)cc3c2-c2ccc(OCCN3CCOCC3)cc2)cc1,·,-0.2,·,29.5,·
S=C(Nc1ccc(Nc2ccccc2)cc1)Nc1ccccn1,22.6*,-3.3,2.2,14.0,-14.1
O=C(NCc1ccccc1)C1C(c2ccccc2)=Nc2ccccc2N1C(=O)c1cccnc1 (stereo unspecified),6.0,·,·,·,2.9
C(=N\Nc1nc2ccccc2[nH]1)/c1ccccn1,2.2,·,·,·,-0.8
CCOc1cc(Br)cc(/C=C2\SC(=Nc3ccccc3)NC2=O)c1O,24.1*,0.8,-0.4,6.3,13.1
O=C(NCCN1CCN(c2ccccc2)CC1)c1cccn2c(=O)c3ccccc3nc12,3.5,-0.2,-1.7,26.6,4.0
C#CCOCCOCCOCCNc1nc(N2CCN(C(=O)[C@H](CCCCN)n3cc([C@@H](N)CO)nn3)CC2)nc(N2CCN(C(=O)[C@H](Cc3cc4ccccc4[nH]3)n3cc([C@@H](N)Cc4ccc(O)cc4)nn3)CC2)n1,·,0.6,14.6,55.3*,·
Cc1ccccc1NC(=S)N=Nc1c(O)n(C)c2ccc(S(=O)(=O)N3CCOCC3)cc12,-0.9,-5.6,36.3*,-1.3,-0.9
Cc1ccc(Sc2ccc(NC(=O)CCl)cc2)cc1C,-2.8,8.7,78.1*,11.5,2.7
COC(=O)[C@]12C[C@H](CC(=O)N3CCN(C(=O)c4ccco4)CC3)C(=O)N(Cc3cccc4ccccc34)C1=C[C@H](C(C)(C)C)O[C@@H]2C,1.7,·,·,·,-2.2
Brc1ccc(C=Nc2ccc(Nc3ccccc3)cc2)s1,·,24.3*,37.1*,·,·
COc1ccc(C(=O)N(CCc2ccccc2)Cc2ccccc2)cc1S(=O)(=O)N1CCOCC1,-3.1,6.0,9.3,45.0*,11.0
Cc1ccc2c(C)cc[n+](CCCS(=O)(=O)[O-])c2c1,-1.7,-4.6,4.5,1.7,-6.9
CCCCc1c(O)nc(SCC(=O)O)[nH]c1=O,7.0,-1.0,-3.5,8.7,-6.2
Cc1ccc(C(=O)CSc2nnc(COc3ccccc3)o2)cc1,1.9,-0.7,37.1*,13.5,4.9
COC(=O)C1(C(=O)OC)C/C=C\CCN(S(=O)(=O)c2ccccc2[N+](=O)[O-])CC1,-4.8,·,·,·,-4.0
COC/C=C/C1=CC2=CC(=O)C(C)(OC(=O)c3cnc4ccccc4n3)C(=O)C2=CN1c1ccc(CO)cc1 (stereo unspecified),·,6.7,36.7*,-0.1,·
